# In ChEMBL document CHEMBL4038269, “Design, synthesis and evaluation of novel feruloyl-donepezil hybrids as potential multitarget drugs for the treatment of Alzheimer's disease” (Eur J Med Chem, 2017):
# Activity calls are given as the source filed them.
# Assays:
# Mus musculus [1] = experiment: Anti-inflammatory activity in Swiss mouse model of LPS-induced peritonitis assessed as inhibition of leukocyte migration at 100 umol/kg, po pretreated for 30 mins followed by LPS challenge measured after 4 hrs by Neubauer chamber method; format: functional, organism-based
# Method in brief: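 Adult male Swiss mice (22-28 g), n=8 per group, dosed orally with 100 µmol/kg or vehicle (saline + DMSO 2%). 30 min later E. coli 026:B6 LPS, 100 µg/kg i.p. in sterile saline. Killed at 4 h by halothane overdose. Peritoneum lavaged with 10 ml PBS containing 0.5% sodium citrate. Total leukocytes counted in a Neubauer chamber, expressed as cells per cavity, mean ± SEM.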
# Mus musculus [2] = experiment: Antinociceptive activity in carrageenan-induced Swiss mouse model of mechanical hyperalgesia at 100 umol/kg, po pretreated for 1 hr followed by carrageenan challenge measured at 3 hrs post dose by Von Frey filament assay; format: functional, organism-based
# Method in brief: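 Male Swiss mice (n=8) dosed orally with 100 µmol/kg or vehicle 1 h before intraplantar carrageenan (100 µg/paw). Mechanical threshold measured by up-and-down Von Frey method after 60 min acclimation on a wire screen. Started at 0.4 g filament, ≥6 trials at 10 s intervals, about 4 s per application. Reported as mean threshold in grams ± SEM.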
# [3] = Cytotoxicity against human SH-SY5Y cells assessed as reduction in cell viability at 40 uM after 24 hrs by MTT assay relative to control; format: cell-based; conditions: read-out: INH
# Method in brief: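 SH-SY5Y cells seeded at 2 x 10^4 cells/well, grown 24 h, then exposed to compound 1.25–40 µM for 24 h at 37 °C. MTT (5 mg/mL in PBS) added for 2 h and formazan dissolved in isopropanol. Read at 570 nm, reference 690 nm. Viability loss reported as percent at the top concentration, 40 µM.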
# [4] = Metal chelating activity assessed as absorption maximum for compound-Zn2+ complex formation at 75 uM after 30 mins by UV-Vis spectrophotometric method; format: functional
# Method in brief: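 UV-Vis spectra in ethanol of compound at 75 µM alone or after 30 min incubation with CuSO4, FeSO4, FeCl3 or ZnCl2 (150 µM). Absorption maxima recorded.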
# SH-SY5Y [5] = experiment: Iron chelating activity in human SH-SY5Y cells assessed as reduction in FeSO4/H2O2-induced reactive oxygen species formation at 10 to 20 uM after 30 mins by DCFH-DA probe based fluorescence assay; format: functional, cell-based
# Method in brief: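 SH-SY5Y cells seeded at 3 x 10^4 cells/well and preloaded with DCFH-DA (10 µg/mL, 30 min, room temperature). Then given compound (5, 10, 20 µM) with FeSO4/H2O2 or CuSO4/H2O2 for 30 min; metal 25 µM and H2O2 100 µM per figure legend. Fluorescence read at ex 485/em 535 nm, arbitrary units. Mean ± SD of three experiments.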
# SH-SY5Y [6] = experiment: Antioxidant activity in human SH-SY5Y cells assessed as increase in GSH level at 20 uM by MCB probe based assay relative to control; format: functional; conditions: TDE = time-dependent effect
# Method in brief: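 SH-SY5Y cells (DMEM, 10% FBS, 37 °C, 5% CO2) seeded at 2 x 10^4 cells/well and grown 24 h. Treated with 20 µM compound for 3-24 h. Then 50 µM monochlorobimane in PBS for 30 min at 37 °C. GSH fluorescence read at ex 360/em 465 nm, as % of control cells. Mean ± SD of three independent experiments.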
# [7] = molecular target: T1, Nuclear factor erythroid 2-related factor 2 (Homo sapiens) (UniProt Q16236); experiment: Induction of Nrf2 nuclear translocation in human SH-SY5Y cells assessed as Nrf2 binding to antioxidant response element at 20 uM measured after 1 to 6 hrs by TransAM ELISA; format: cell-based; conditions: TDE = time-dependent effect
# T1 sequence (whole entry): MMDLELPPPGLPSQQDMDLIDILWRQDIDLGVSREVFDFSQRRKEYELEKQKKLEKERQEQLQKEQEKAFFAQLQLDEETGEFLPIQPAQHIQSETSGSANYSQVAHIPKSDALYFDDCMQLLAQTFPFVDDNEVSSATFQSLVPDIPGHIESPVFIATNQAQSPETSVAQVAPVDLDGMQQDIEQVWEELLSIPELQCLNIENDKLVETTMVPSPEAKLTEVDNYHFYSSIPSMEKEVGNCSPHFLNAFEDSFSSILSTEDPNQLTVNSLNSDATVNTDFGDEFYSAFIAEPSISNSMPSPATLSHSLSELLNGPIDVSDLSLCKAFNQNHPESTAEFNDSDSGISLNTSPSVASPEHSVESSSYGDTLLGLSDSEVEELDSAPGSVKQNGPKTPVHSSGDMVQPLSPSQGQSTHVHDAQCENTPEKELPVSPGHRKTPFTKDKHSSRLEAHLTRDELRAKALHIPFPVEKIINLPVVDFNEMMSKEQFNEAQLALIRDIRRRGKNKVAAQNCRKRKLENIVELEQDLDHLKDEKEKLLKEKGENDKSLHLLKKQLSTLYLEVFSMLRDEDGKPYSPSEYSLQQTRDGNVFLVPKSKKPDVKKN
# Method in brief: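 SH-SY5Y cells seeded at 2×10^6 per 60 mm dish, grown 24 h, then given 20 µM compound for 1-6 h at 37 °C. Nuclear extracts prepared by kit. 20 µg nuclear protein tested for Nrf2 DNA binding by TransAM Nrf2 immunoassay. Expressed as % of control cells; mean ± SD of three experiments. Nrf2-transfected COS-7 cells served as positive control.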
# SH-SY5Y [8] = experiment: Neuroprotective activity in human SH-SY5Y cells assessed as reduction in amyloid beta (1 to 42)-induced early vacuole formation at 20 uM after 4 hrs by MTT dye based microscopic method; format: functional, cell-based
# Method in brief: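 SH-SY5Y cells seeded at 3 x 10^4 cells/well, grown 24 h. Treated with compound (20 µM) plus Aβ1-42 oligomers (10 µM) for 4 h at 37 °C. Oligomers were prepared from HFIP-treated, DMSO-dissolved peptide and checked by TEM. MTT (5 mg/mL in PBS) added for 2 h. Cells inspected by light microscopy for needle-like exocytosed formazan crystals.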
# Mus musculus [9] = experiment: In vivo inhibition of COX-1 activity in carrageenan-induced Swiss mouse serum at 100 umol/kg, po pretreated for 1 hr followed by carrageenan challenge after 3 hrs by ELISA relative to control; format: functional
# Method in brief: (§1)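 Male Swiss mice given oral drug (100 µmol/kg) or vehicle 1 h before intraplantar carrageenan (legend: 400 µg/paw). At 3 h, animals anaesthetised with chloral hydrate and cardiac blood taken. Serum separated (1500 rpm, 20 min) and frozen at -70 °C. COX-1, COX-2 and 5-LOX measured by specific sandwich ELISA at 450 nm. Expressed as % enzymatic activity, mean ± SEM, n=8.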
# Mus musculus [10] = experiment: In vivo inhibition of COX-2 activity in carrageenan-induced Swiss mouse serum at 100 umol/kg, po pretreated for 1 hr followed by carrageenan challenge after 3 hrs by ELISA relative to control; format: functional; method in brief: as §1
smiles,measurement,setting,value
COc1cc(/C=C/C(=O)OCC2CCN(Cc3ccccc3)CC2)ccc1O,inhibition,Mus musculus [1],Active
same,Activity,Mus musculus [2],Active
same,"cytotoxicity at 24 h, 40 µM",[3],6%
same,Activity,[4],inactive
same,Activity,SH-SY5Y [5],Active
same,Activity,SH-SY5Y [6],Tde
same,Activity,[7],Tde
same,Activity,SH-SY5Y [8],inactive
same,inhibition in vivo at 100 µmol/kg,Mus musculus [9],40%
same,inhibition in vivo at 100 µmol/kg,Mus musculus [10],27%
